This note sets out measurements from ChEMBL document CHEMBL1155270, “Modifications at the C-terminus to improve pyrrole-imidazole polyamide activity in cell culture” (J Med Chem, 2009).

The first assay relates to Nucleic Acid. Put plainly: Binding affinity to 5'-TTGCAGAACAGCAA-3' sequence of DNA assessed as change in melting temperature by spectrophotometry. The assay is classed as nucleic-acid assay.
`Cn1cc(NC(=O)c2cc(NC(=O)c3cc(NC(=O)c4nc(NC(=O)[C@H](N)CCNC(=O)c5cc(NC(=O)c6cc(NC(=O)c7cc(NC(=O)c8nccn8C)cn7C)cn6C)cn5C)cn4C)cn3C)cn2C)cc1C(=O)NCCCN`: the ΔTm (commonly the change in melting temperature against a reference sample) amounted to 16.2 °C. On the same count and under the same terms, as for `CN(C)CCCNC(=O)CCNC(=O)c1cc(NC(=O)c2cc(NC(=O)c3cc(NC(=O)c4nc(NC(=O)[C@H](N)CCNC(=O)c5cc(NC(=O)c6cc(NC(=O)c7cc(NC(=O)c8nccn8C)cn7C)cn6C)cn5C)cn4C)cn3C)cn2C)cn1C`, the figure is 14.3 °C; as for `Cn1cc(NC(=O)c2cc(NC(=O)c3cc(NC(=O)c4nc(NC(=O)[C@H](N)CCNC(=O)c5cc(NC(=O)c6cc(NC(=O)c7cc(NC(=O)c8nccn8C)cn7C)cn6C)cn5C)cn4C)cn3C)cn2C)cc1C(=O)NCCCCCCCN`, 14.3 °C.

Take `CN(CCCN)CCCNC(=O)c1cc(NC(=O)c2cc(NC(=O)c3cc(NC(=O)c4nc(NC(=O)[C@H](N)CCNC(=O)c5cc(NC(=O)c6cc(NC(=O)c7cc(NC(=O)c8nccn8C)cn7C)cn6C)cn5C)cn4C)cn3C)cn2C)cn1C`: the ΔTm was 17.3 °C.

The next assay relates to Nucleic Acid. The assay can be described thus: Binding affinity to 14mer DNA assessed as change in melting temperature by spectrophotometry. In kind it is nucleic-acid assay. The method, boiled down:
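Thermal melting of 14-mer oligonucleotide duplexes (HRE or ARE sequence) with and without polyamide, read by UV spectrophotometry in 1 cm quartz cuvettes with a thermostatted holder. Buffer was 10 mM sodium cacodylate, 10 mM KCl, 10 mM MgCl2, 5 mM CaCl2, pH 7.0. ΔTm is taken relative to the free duplex.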
Consider `Cn1cc(NC(=O)c2cc(NC(=O)c3cc(NC(=O)c4nc(NC(=O)[C@H](N)CCNC(=O)c5nc(NC(=O)c6cc(NC(=O)c7nc(NC(=O)c8nccn8C)cn7C)cn6C)cn5C)cn4C)cn3C)cn2C)cc1C(=O)NCCCN`, for which the ΔTm amounted to 4.1 °C.

In the case of `Cn1cc(NC(=O)c2cc(NC(=O)c3cc(NC(=O)c4nc(NC(=O)[C@H](N)CCNC(=O)c5nc(NC(=O)c6cc(NC(=O)c7nc(NC(=O)c8nccn8C)cn7C)cn6C)cn5C)cn4C)cn3C)cn2C)cc1C(=O)NCCCNC(=O)c1cccc(C(=O)O)c1`, the ΔTm was found to be 0.5 °C. `Cn1cc(NC(=O)c2cc(NC(=O)c3nc(NC(=O)c4cc(NC(=O)[C@H](N)CCNC(=O)c5nc(NC(=O)c6cc(NC(=O)c7cc(NC(=O)c8nccn8C)cn7C)cn6C)cn5C)cn4C)cn3C)cn2C)cc1C(=O)NCCCNC(=O)c1cccc(C(=O)O)c1`: the ΔTm was 1.5 °C. Turning to `Cn1cc(NC(=O)c2cc(NC(=O)c3cc(NC(=O)c4nc(NC(=O)[C@H](N)CCNC(=O)c5nc(NC(=O)c6cc(NC(=O)c7nc(NC(=O)c8nccn8C)cn7C)cn6C)cn5C)cn4C)cn3C)cn2C)cc1C(=O)NCCCCCCCNC(=O)c1cccc(C(=O)O)c1`, the ΔTm is 0.7 °C. Same read-out and setting: as for `Cn1cc(NC(=O)c2cc(NC(=O)c3cc(NC(=O)c4nc(NC(=O)[C@H](N)CCNC(=O)c5nc(NC(=O)c6cc(NC(=O)c7nc(NC(=O)c8nccn8C)cn7C)cn6C)cn5C)cn4C)cn3C)cn2C)cc1C(=O)NCCCCCCCN`, the figure is 2.1 °C; as for `Cn1cc(NC(=O)c2cc(NC(=O)c3nc(NC(=O)c4cc(NC(=O)[C@H](N)CCNC(=O)c5nc(NC(=O)c6cc(NC(=O)c7cc(NC(=O)c8nccn8C)cn7C)cn6C)cn5C)cn4C)cn3C)cn2C)cc1C(=O)NCCCCCCCNC(=O)c1cccc(C(=O)O)c1`, 2.6 °C. On the same count and under the same terms, as for `CN(CCCN)CCCNC(=O)c1cc(NC(=O)c2cc(NC(=O)c3nc(NC(=O)c4cc(NC(=O)[C@H](N)CCNC(=O)c5nc(NC(=O)c6cc(NC(=O)c7cc(NC(=O)c8nccn8C)cn7C)cn6C)cn5C)cn4C)cn3C)cn2C)cn1C`, the figure is 6.4 °C; as for `Cn1cc(NC(=O)c2cc(NC(=O)c3nc(NC(=O)c4cc(NC(=O)[C@H](N)CCNC(=O)c5nc(NC(=O)c6cc(NC(=O)c7cc(NC(=O)c8nccn8C)cn7C)cn6C)cn5C)cn4C)cn3C)cn2C)cc1C(=O)NCCCN`, 5.3 °C; as for `CN(CCCN)CCCNC(=O)c1cc(NC(=O)c2cc(NC(=O)c3cc(NC(=O)c4nc(NC(=O)[C@H](N)CCNC(=O)c5nc(NC(=O)c6cc(NC(=O)c7nc(NC(=O)c8nccn8C)cn7C)cn6C)cn5C)cn4C)cn3C)cn2C)cn1C`, 3.1 °C. Same read-out and setting: as for `Cn1cc(NC(=O)c2cc(NC(=O)c3cc(NC(=O)c4nc(NC(=O)[C@H](N)CCNC(=O)c5nc(NC(=O)c6cc(NC(=O)c7nc(NC(=O)c8nccn8C)cn7C)cn6C)cn5C)cn4C)cn3C)cn2C)cc1C(=O)NCCCON`, the figure is 0.1 °C; as for `CN(CCCNC(=O)c1cccc(C(=O)O)c1)CCCNC(=O)c1cc(NC(=O)c2cc(NC(=O)c3cc(NC(=O)c4nc(NC(=O)[C@H](N)CCNC(=O)c5nc(NC(=O)c6cc(NC(=O)c7nc(NC(=O)c8nccn8C)cn7C)cn6C)cn5C)cn4C)cn3C)cn2C)cn1C`, 0.9 °C. Take `CN(C)CCCNC(=O)CCNC(=O)c1cc(NC(=O)c2cc(NC(=O)c3nc(NC(=O)c4cc(NC(=O)[C@H](N)CCNC(=O)c5nc(NC(=O)c6cc(NC(=O)c7cc(NC(=O)c8nccn8C)cn7C)cn6C)cn5C)cn4C)cn3C)cn2C)cn1C`: the ΔTm worked out at 3.6 °C. `CN(CCCNC(=O)c1cccc(C(=O)O)c1)CCCNC(=O)c1cc(NC(=O)c2cc(NC(=O)c3nc(NC(=O)c4cc(NC(=O)[C@H](N)CCNC(=O)c5nc(NC(=O)c6cc(NC(=O)c7cc(NC(=O)c8nccn8C)cn7C)cn6C)cn5C)cn4C)cn3C)cn2C)cn1C`: the ΔTm worked out at 4 °C. On the same count and under the same terms, as for `Cn1cc(NC(=O)c2cc(NC(=O)c3nc(NC(=O)c4cc(NC(=O)[C@H](N)CCNC(=O)c5nc(NC(=O)c6cc(NC(=O)c7cc(NC(=O)c8nccn8C)cn7C)cn6C)cn5C)cn4C)cn3C)cn2C)cc1C(=O)NCCCCCCCN`, the figure is -0.9 °C.

Another assay relates to Nucleic Acid. The assay can be described thus: Binding affinity to 5'-GTGCATACGTGGGC-3' sequence of DNA assessed as change in melting temperature by spectrophotometry. The assay is classed as nucleic-acid assay.
With `CN(C)CCCNC(=O)CCNC(=O)c1cc(NC(=O)c2cc(NC(=O)c3cc(NC(=O)c4nc(NC(=O)[C@H](N)CCNC(=O)c5nc(NC(=O)c6cc(NC(=O)c7nc(NC(=O)c8nccn8C)cn7C)cn6C)cn5C)cn4C)cn3C)cn2C)cn1C`, the ΔTm was found to be 1.6 °C. Consider `Cn1cc(NC(=O)c2cc(NC(=O)c3nc(NC(=O)c4cc(NC(=O)[C@H](N)CCNC(=O)c5nc(NC(=O)c6cc(NC(=O)c7cc(NC(=O)c8sccc8Cl)cn7C)cn6C)cn5C)cn4C)cn3C)cn2C)cc1C(=O)NCCCNC(=O)c1cccc(C(=O)O)c1`, for which the ΔTm was determined as 9.5 °C. In the case of `CN(C)CCCNC(=O)CCNC(=O)c1cc(NC(=O)c2cc(NC(=O)c3nc(NC(=O)c4cc(NC(=O)[C@H](N)CCNC(=O)c5nc(NC(=O)c6cc(NC(=O)c7cc(NC(=O)c8sccc8Cl)cn7C)cn6C)cn5C)cn4C)cn3C)cn2C)cn1C`, the ΔTm is 12.4 °C. Still for that read-out and setting: as for `Cn1cc(NC(=O)c2cc(NC(=O)c3nc(NC(=O)c4cc(NC(=O)[C@H](N)CCNC(=O)c5nc(NC(=O)c6cc(NC(=O)c7cc(NC(=O)c8sccc8Cl)cn7C)cn6C)cn5C)cn4C)cn3C)cn2C)cc1C(=O)NCCCCCCCNC(=O)c1cccc(C(=O)O)c1`, the figure is 9 °C; as for `Cn1cc(NC(=O)c2cc(NC(=O)c3nc(NC(=O)c4cc(NC(=O)[C@H](N)CCNC(=O)c5nc(NC(=O)c6cc(NC(=O)c7cc(NC(=O)c8sccc8Cl)cn7C)cn6C)cn5C)cn4C)cn3C)cn2C)cc1C(=O)NCCCON`, 10.6 °C. Same read-out and setting: as for `CN(CCCN)CCCNC(=O)c1cc(NC(=O)c2cc(NC(=O)c3nc(NC(=O)c4cc(NC(=O)[C@H](N)CCNC(=O)c5nc(NC(=O)c6cc(NC(=O)c7cc(NC(=O)c8sccc8Cl)cn7C)cn6C)cn5C)cn4C)cn3C)cn2C)cn1C`, the figure is 14.8 °C. Take `Cn1cc(NC(=O)c2cc(NC(=O)c3nc(NC(=O)c4cc(NC(=O)[C@H](N)CCNC(=O)c5nc(NC(=O)c6cc(NC(=O)c7cc(NC(=O)c8sccc8Cl)cn7C)cn6C)cn5C)cn4C)cn3C)cn2C)cc1C(=O)NCCCN`: the ΔTm was 13.5 °C. Same read-out and setting: as for `Cn1cc(NC(=O)c2cc(NC(=O)c3nc(NC(=O)c4cc(NC(=O)[C@H](N)CCNC(=O)c5nc(NC(=O)c6cc(NC(=O)c7cc(NC(=O)c8sccc8Cl)cn7C)cn6C)cn5C)cn4C)cn3C)cn2C)cc1C(=O)NCCCCCCCN`, the figure is 12.7 °C.

The subject of a further assay is LNCaP. Put plainly: Cytotoxicity against human LNCAP cells assessed as cell viability at 0.01 to 30 uM after 48 hrs by WST1 assay. The assay is classed as functional. In outline:
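LNCaP cells were seeded at 10-15 × 10^2 per well and allowed to settle 48 h before polyamide was added as 2× media solutions (DMSO <0.1%). After 48 h exposure, media was replaced and cells recovered 24 h. WST-1 was added for 30 min and A450 read. Wells were corrected for media-only background and normalized to untreated controls.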
Consider `Cn1cc(NC(=O)c2cc(NC(=O)c3nc(NC(=O)c4cc(NC(=O)[C@H](N)CCNC(=O)c5nc(NC(=O)c6cc(NC(=O)c7cc(NC(=O)c8nccn8C)cn7C)cn6C)cn5C)cn4C)cn3C)cn2C)cc1C(=O)NCCCNC(=O)c1cccc(C(=O)O)c1`, for which the Activity is given as under 50%. In the case of `Cn1cc(NC(=O)c2cc(NC(=O)c3nc(NC(=O)c4cc(NC(=O)[C@H](N)CCNC(=O)c5nc(NC(=O)c6cc(NC(=O)c7cc(NC(=O)c8nccn8C)cn7C)cn6C)cn5C)cn4C)cn3C)cn2C)cc1C(=O)NCCCCCCCNC(=O)c1cccc(C(=O)O)c1`, the Activity is given as under 50%. On the same count and under the same terms, as for `CN(CCCNC(=O)c1cccc(C(=O)O)c1)CCCNC(=O)c1cc(NC(=O)c2cc(NC(=O)c3nc(NC(=O)c4cc(NC(=O)[C@H](N)CCNC(=O)c5nc(NC(=O)c6cc(NC(=O)c7cc(NC(=O)c8nccn8C)cn7C)cn6C)cn5C)cn4C)cn3C)cn2C)cn1C`, the figure is under 50%.
